The source of these data is ChEMBL document CHEMBL3992547, “Antimicrobial activity of rhodanine-3-acetic acid derivatives” (Bioorg Med Chem, 2017).

As usually defined, the MIC50 is an inhibitory concentration at the 50% level, which refers to growth in some studies and to a panel of isolates in others. By MIC80 is commonly meant an inhibitory concentration at the 80% level, which refers to growth in some studies and to a panel of isolates in others. A lower MIC80 goes with higher susceptibility. A word on the MIC: it is the lowest concentration found to suppress growth.

Data set [1] relates to Trichophyton mentagrophytes. The data set is described as follows: Antifungal activity against Trichophyton mentagrophytes 445 after 72 hrs by microdilution broth assay. It counts as functional. As to conditions: Trichophyton mentagrophytes, 445, 72 h. The method, boiled down: (§1)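 Broth microdilution per CLSI M38-A2 in RPMI 1640 with glutamine, buffered to pH 7.0 with MOPS, with DMSO as diluent. Final inoculum is 0.5–5 × 10⁴ CFU/mL. Plates are incubated in the dark at 35 °C in humid air and read visually and/or at 540 nm after 72 and 120 h. MIC is at least 50% growth reduction versus control.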
(In broth dilution the organism is exposed to a series of concentrations in liquid medium.)

The test system of data set [2] is Candida albicans. The data set is described as follows: Antifungal activity against Candida albicans ATCC 44859 after 24 hrs by microdilution broth assay. It counts as functional. The note with it: ATCC 44859, 24 h. Put shortly:
(§2)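 Broth microdilution per CLSI M27-A3 and M38-A2 in RPMI 1640 with glutamine, buffered to pH 7.0 with MOPS. Compounds are diluted in DMSO. Final inoculum is 5 × 10³ CFU/mL for yeasts and 0.5–5 × 10⁴ CFU/mL for moulds. Plates are incubated in the dark at 35 °C in humid air and read visually and/or at 540 nm after 24 and 48 h. MIC is ≥80% growth reduction (IC₈₀) for yeasts and ≥50% (IC₅₀) for filamentous fungi.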

In data set [3] the test system is Trichosporon asahii. The data set is described as follows: Antifungal activity against Trichosporon asahii 1188 after 48 hrs by microdilution broth assay. The class given is functional. As to conditions: Trichosporon asahii, 1188, 48 h. Put shortly:
as §2

The test system of data set [4] is Trichophyton mentagrophytes. The data set is described as follows: Antifungal activity against Trichophyton mentagrophytes 445 after 120 hrs by microdilution broth assay. It counts as functional. As to conditions: Trichophyton mentagrophytes, 445, 120 h. Put shortly:
as §1

Data set [5] relates to Nakaseomyces glabratus. As to the kind of experiment: Antifungal activity against Candida glabrata 20/I after 24 hrs by microdilution broth assay. The class given is functional. The method, boiled down:
as §2

The subject of data set [6] is Aspergillus fumigatus. The data set is described as follows: Antifungal activity against Aspergillus fumigatus 231 after 24 hrs by microdilution broth assay. It counts as functional. As to conditions: Aspergillus fumigatus, 231, 24 h. Put shortly:
as §2

The test system of data set [7] is Aspergillus fumigatus. The data set is described as follows: Antifungal activity against Aspergillus fumigatus 231 after 48 hrs by microdilution broth assay. It counts as functional. As to conditions: Aspergillus fumigatus, 231, 48 h. Put shortly: as §2
The test system of data set [8] is Trichosporon asahii. As to the kind of experiment: Antifungal activity against Trichosporon asahii 1188 after 24 hrs by microdilution broth assay. The class given is functional. As to conditions: Trichosporon asahii, 1188, 24 h. Put shortly:
as §2

Data set [9] deals with Candida tropicalis. As to the kind of experiment: Antifungal activity against Candida tropicalis 156 after 48 hrs by microdilution broth assay. The class given is functional. The note with it: Candida tropicalis, 156, 48 h. Put shortly: as §2
Data set [10] relates to Candida tropicalis. As to the kind of experiment: Antifungal activity against Candida tropicalis 156 after 24 hrs by microdilution broth assay. It counts as functional. As to conditions: Candida tropicalis, 156, 24 h. The method, boiled down: as §2
Data set [11] concerns Nakaseomyces glabratus. The data set is described as follows: Antifungal activity against Candida glabrata 20/I after 48 hrs by microdilution broth assay. It counts as functional. The method, boiled down: as §2
Data set [12] concerns Candida albicans. The data set is described as follows: Antifungal activity against Candida albicans ATCC 44859 after 48 hrs by microdilution broth assay. The class given is functional. As to conditions: ATCC 44859, 48 h. Put shortly: as §2
Data set [13] has as its system Mycobacterium kansasii. As to the kind of experiment: Antimycobacterial activity against Mycobacterium kansasii isolate 6509/96 after 7 days by micromethod. The class given is functional. The note with it: isolate 6509/96, 168 h.
Data set [14] concerns Mycobacterium tuberculosis. The data set is described as follows: Antimycobacterial activity against Mycobacterium tuberculosis H37Rv 331/88 measured after 21 days by micromethod. The class given is functional. As to conditions: H37Rv 331/88, 504 h.
In data set [15] the test system is Klebsiella pneumoniae. As to the kind of experiment: Antibacterial activity against ESBL positive Klebsiella pneumoniae J 14368/08 up to 500 uM incubated for 24 to 48 hrs under dark condition by microdilution broth assay. The class given is functional. The method, boiled down: (§3)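 Broth microdilution per M07-A07, modified, in Mueller-Hinton broth adjusted to pH 7.4 (±0.2). Inoculum is prepared in sterile water to McFarland 0.5 (1.5 × 10⁸ CFU/mL). Plates are incubated in the dark at 35 °C in humid air. MIC is read after 24 and 48 h as at least 95% growth reduction versus control (IC₉₅).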

Data set [16] has as its system Mycobacterium avium. The data set is described as follows: Antimycobacterial activity against Mycobacterium avium 330/88 measured after 21 days by micromethod. It counts as functional. As to conditions: 330/88, 504 h.
Data set [17] deals with Mycobacterium kansasii. The data set is described as follows: Antimycobacterial activity against Mycobacterium kansasii isolate 6509/96 after 21 days by micromethod. The class given is functional. As to conditions: isolate 6509/96, 504 h.
The subject of data set [18] is Mycobacterium kansasii. The data set is described as follows: Antimycobacterial activity against Mycobacterium kansasii isolate 235/80 after 14 days by micromethod. It counts as functional. As to conditions: isolate 235/80, 336 h.
Another data set concerns Lichtheimia corymbifera. As to the kind of experiment: Antifungal activity against Absidia corymbifera 272 after 24 to 48 hrs hrs by microdilution broth assay. The class given is functional. Put shortly:
as §2

For data set [19], the system named is Mycobacterium avium. As to the kind of experiment: Antimycobacterial activity against Mycobacterium avium 330/88 measured after 14 days by micromethod. The class given is functional. As to conditions: 330/88, 336 h.
Data set [20] relates to Mycobacterium tuberculosis. As to the kind of experiment: Antimycobacterial activity against Mycobacterium tuberculosis H37Rv 331/88 measured after 14 days by micromethod. The class given is functional. The note with it: H37Rv 331/88, 336 h.
A further data set concerns Pseudomonas aeruginosa. The data set is described as follows: Antibacterial activity against Pseudomonas aeruginosa CCM 1961 up to 500 uM incubated for 24 to 48 hrs under dark condition by microdilution broth assay. The class given is functional. Put shortly: as §3
Data set [21] deals with Klebsiella pneumoniae. As to the kind of experiment: Antibacterial activity against Klebsiella pneumoniae D 11750/08 up to 500 uM incubated for 24 to 48 hrs under dark condition by microdilution broth assay. The class given is functional. The method, boiled down:
as §3

A further data set deals with Pichia kudriavzevii. The data set is described as follows: Antifungal activity against Candida krusei E28 after 24 to 48 hrs hrs by microdilution broth assay. It counts as functional. The method, boiled down: as §2
The test system of data set [22] is Mycobacterium kansasii. The data set is described as follows: Antimycobacterial activity against Mycobacterium kansasii isolate 235/80 after 7 days by micromethod. The note with it: isolate 235/80, 168 h. The class given is functional.
Data set [23] relates to Mycobacterium kansasii. As to the kind of experiment: Antimycobacterial activity against Mycobacterium kansasii isolate 6509/96 after 14 days by micromethod. It counts as functional. The note with it: isolate 6509/96, 336 h.
A short description of data set [24]: Solubility of the compound in Sula's semisynthetic medium up to 1 mM. It counts as physicochemical.
For data set [25], the system named is Mycobacterium kansasii. The data set is described as follows: Antimycobacterial activity against Mycobacterium kansasii isolate 235/80 after 21 days by micromethod. The class given is functional. As to conditions: isolate 235/80, 504 h.

Molecules are shown by their SMILES. Values after ≈ are worked out from the molar mass of the structure shown. Active and inactive are the calls of the source. The rule behind the calls is not given here.

As to `OC(Cn1cncn1)(Cn1cncn1)c1ccc(F)cc1F` [FLUCONAZOLE], the MIC50 in [1] is 7.81 µM (≈ 2.39 µg/mL); in data set [4] it was 125 µM (≈ 38.3 µg/mL); against Aspergillus fumigatus [6], above 500 µM; with Aspergillus fumigatus [7], above 500 µM. Also, the MIC80 is 0.24 µM (≈ 0.0735 µg/mL) with Candida albicans [2]; 500 µM (≈ 153 µg/mL) against Trichosporon asahii [3]; 62.5 µM (≈ 19.1 µg/mL) against Nakaseomyces glabratus [5]; 250 µM (≈ 76.6 µg/mL) with Trichosporon asahii [8]; above 500 µM in the data set on Candida tropicalis [9]; above 500 µM in the data set on Candida tropicalis [10]. Moreover, the figures for the MIC80 with Nakaseomyces glabratus [11] and in the data set with Candida albicans [12] were 500 µM (≈ 153 µg/mL) and 0.24 µM (≈ 0.0735 µg/mL), respectively.
On to `O=C(CN1C(=O)CSC1=S)Oc1ccc(Cl)cc1`, for which the minimal inhibitory concentration (MIC) against Mycobacterium kansasii [13] is 250 µM (≈ 75.4 µg/mL); in data set [14], 500 µM (≈ 151 µg/mL); in the data set with Mycobacterium avium [16], 1000 µM (≈ 302 µg/mL); against Mycobacterium kansasii [17], 500 µM (≈ 151 µg/mL); against Mycobacterium kansasii [18], 500 µM (≈ 151 µg/mL); in the data set with Mycobacterium avium [19] it was 1000 µM (≈ 302 µg/mL). For the same molecule, the minimum inhibitory concentration (MIC) was found to be 250 µM (≈ 75.4 µg/mL) in [20], 250 µM (≈ 75.4 µg/mL) against Mycobacterium kansasii [22], 500 µM (≈ 151 µg/mL) against Mycobacterium kansasii [23] and 1000 µM (≈ 302 µg/mL) in the data set with Mycobacterium kansasii [25]. Besides, the MIC50 in data set [1] was 500 µM (≈ 151 µg/mL); in [4] it was 500 µM (≈ 151 µg/mL); with Aspergillus fumigatus [6] it was above 500 µM; against Aspergillus fumigatus [7], above 500 µM. Further, the outcome with Klebsiella pneumoniae [15], in the data set with Lichtheimia corymbifera, in the data set on Pseudomonas aeruginosa, with Klebsiella pneumoniae [21] and with Pichia kudriavzevii was inactive. The MIC80 against Candida albicans [2], against Trichosporon asahii [3], with Nakaseomyces glabratus [5], against Trichosporon asahii [8], in the data set on Candida tropicalis [9] and against Candida tropicalis [10] was above 500 µM throughout. Moreover, the MIC80 in the data set with Nakaseomyces glabratus [11] and against Candida albicans [12] was above 500 µM in each case. For the same molecule, in [24], the solubility result is “Soluble”.
